Drawing on ChEMBL document CHEMBL1149782, “Synthesis and antifungal activity of some new 3-hydroxy-2-(1-phenyl-3-aryl-4-pyrazolyl) chromones” (2008), this text covers inhibition for 8 compounds.

Common to all, as to assay type: functional
The subject of assay [1] is Fusarium oxysporum. Put plainly: Antifungal activity against Fusarium oxysporum at 1000 ppm after 96 hrs. The essentials: (§1)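 Poisoned-food assay on potato dextrose agar (200 g potato per litre, boiled and filtered) with compound mixed into sterilized medium at final 100, 500 or 1000 ppm. Plates were centre-inoculated with mycelial discs from 7-day PDA cultures and incubated at 28 ± 1 °C. Colony diameter was measured at two right angles after 96 h. Inhibition = (C − T) × 100/C against compound-free control, mean of three replicates ± SD, two-way ANOVA.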

Assay [2] deals with Fusarium oxysporum. The experiment in a line: Antifungal activity against Fusarium oxysporum at 100 ppm after 96 hrs. The gist of the method:
as §1

For assay [3], the system named is Alternaria alternata. The experiment in a line: Antifungal activity against Alternaria alternata at 500 ppm after 96 hrs. The gist of the method: as §1
For assay [4], the system named is Helminthosporium. The experiment in a line: Antifungal activity against Helminthosporium species at 1000 ppm after 96 hrs. The essentials:
as §1

Assay [5] concerns Alternaria alternata. The experiment in a line: Antifungal activity against Alternaria alternata at 1000 ppm after 96 hrs. The essentials: as §1
For assay [6], the system named is Alternaria alternata. The experiment in a line: Antifungal activity against Alternaria alternata at 100 ppm after 96 hrs. The gist of the method: as §1
In assay [7] the test system is Fusarium oxysporum. The experiment in a line: Antifungal activity against Fusarium oxysporum at 500 ppm after 96 hrs. The gist of the method:
as §1

Assay [8] has as its system Helminthosporium. The experiment in a line: Antifungal activity against Helminthosporium species at 500 ppm after 96 hrs. The essentials:
as §1

The subject of assay [9] is Helminthosporium. The experiment in a line: Antifungal activity against Helminthosporium species at 100 ppm after 96 hrs. The essentials: as §1

The term inhibition denotes the relative decrease from the control value, in per cent. A lower inhibition goes with little suppression. For the compound `O=c1c(O)c(-c2cn(-c3ccccc3)nc2-c2ccc([N+](=O)[O-])cc2)oc2ccccc12`, the figures for the inhibition at 1000 ppm in [1], in assay [4] and in assay [5] were 14.2%, 14.4% and 16.1%, respectively. Moreover, the values for the inhibition at 100 ppm in assay [2], in assay [6] and in assay [9] were 8.57%, 0% and 1.31%, respectively. Moreover, the inhibition at 500 ppm is 16.1% in assay [3], 11.4% in assay [7] and 1.31% in [8].
Take `COc1ccc(-c2nn(-c3ccccc3)cc2-c2oc3ccccc3c(=O)c2O)cc1`: the inhibition at 1000 ppm came out at 64.2% in assay [1], 77.6% in [4] and 77.3% in assay [5]. The inhibition at 100 ppm in assay [2] came to 55.5%; in assay [6] it was 73.5%; in assay [9], 59.7%. For the same compound, the inhibition at 500 ppm in assay [3] worked out at 75.4%; in assay [7] it was 55.3%; in assay [8], 59.7%.
On to `O=c1c(O)c(-c2cn(-c3ccccc3)nc2-c2ccc(Br)cc2)oc2ccccc12`, for which the inhibition at 1000 ppm stood at 41.4% in [1], 39.2% in assay [4] and 34.5% in assay [5]. For the same compound, the inhibition at 100 ppm in assay [2] came out at 34.2%; in assay [6] it was 25.4%; in assay [9], 39%. The figures for the inhibition at 500 ppm in assay [3], in assay [7] and in [8] were 29%, 35.7% and 39.2%, respectively.
In the case of `O=c1c(O)c(-c2cn(-c3ccccc3)nc2-c2ccc(Cl)cc2)oc2ccccc12`, the inhibition at 1000 ppm was found to be 0% in [1], 21.4% in assay [4] and 38.2% in [5]. Moreover, the inhibition at 100 ppm in assay [2], in assay [6] and in [9] was 0% in each case. The inhibition at 500 ppm in [3] came to 38.2%; in assay [7], 0%; in assay [8], 1.19%.
With `O=c1c(O)c(-c2cn(-c3ccccc3)nc2-c2ccccc2)oc2ccccc12`, the inhibition at 1000 ppm is 51.7% in assay [1], 71.2% in [4] and 52.8% in assay [5]. For the same compound, the inhibition at 100 ppm in assay [2] was found to be 33.9%; in assay [6], 15%; in assay [9], 31%. Moreover, the inhibition at 500 ppm in assay [3] is 41.5%; in assay [7], 39.2%; in assay [8] it was 50.5%.
Take `O=c1c(O)c(-c2cn(-c3ccccc3)nc2-c2ccc(F)cc2)oc2ccccc12`: the results for the inhibition at 1000 ppm in assay [1], in assay [4] and in assay [5] were 16%, 58.6% and 50.9%, respectively. Moreover, the inhibition at 100 ppm in assay [2] came out at 8.9%; in [6], 30.1%; in [9] it was 12.3%. Also, the inhibition at 500 ppm was 43.3% in assay [3], 8.9% in assay [7] and 28.7% in assay [8].
Take `Cc1ccc(-c2nn(-c3ccccc3)cc2-c2oc3ccccc3c(=O)c2O)cc1`: the inhibition at 1000 ppm in assay [1] worked out at 55.7%; in [4], 76.1%; in assay [5], 61.8%. Further, the inhibition at 100 ppm is 50% in assay [2], 60% in [6] and 73.8% in [9]. The values for the inhibition at 500 ppm in assay [3], in [7] and in assay [8] were 61.8%, 51.4% and 73.8%, respectively.
With `C[C@@H]1C[C@@H]([C@H](O)CC2CC(=O)NC(=O)C2)C(=O)[C@@H](C)C1` [CYCLOHEXIMIDE], the inhibition at 1000 ppm in [1] is 50.2%; in assay [4] it was 50%; in assay [5], 50.6%. For the same compound, the inhibition at 100 ppm in assay [2] was 39.2%; in assay [6], 40.2%; in assay [9] it was 38.5%. The figures for the inhibition at 500 ppm in assay [3], in assay [7] and in assay [8] were 45.5%, 43.4% and 41.5%, respectively.
